Laboratory results from article PMC7113734 (Antiviral Research, 2016).
Read-outs that look alike come from different tables or passages of the source.

Assays:
HIV-1IIIB [1] = test: Antiviral activity with added serum proteins in CEM-SS cells; format: cell-based
MT-4 cells = test: Toxicity to MT-4 cells; format: cell-based; conditions: all assays
[2] = test system: IIIB strain of HIV-1 in CEM-SS cells; test: Combination drug interaction evaluation; format: cell-based
Summary of the method: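 CEM-SS cells infected with HIV-1 IIIB; inhibition of cytopathic effect measured for the test compound in two-drug combinations with known anti-HIV agents. Efficacy and toxicity analysed by Prichard–Shipman MacSynergy II. Expected additive inhibition computed from each agent's single-agent dose–response; inhibition above expected at each concentration calculated at 95%, 99% and 99.9% confidence. −99 to −51 μM2% scored antagonistic; <−100 highly antagonistic.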

[3] = test system: clinical HIV-1 subtype B virus 92US723; test: Antiviral activity with added serum proteins in fresh human PBMCs; format: cell-based; conditions: 50% human serum, AAGP or HSA vs medium only
wild type HIV-1 RT = wild type HIV-1 RT (Human immunodeficiency virus type 1 group M subtype B, UniProt P04585); test: Biochemical RT inhibition assay
HIV-1 integrase = HIV-1 integrase (Human immunodeficiency virus type 1 group M subtype B, UniProt P04585); test: HIV-1 integrase inhibition assay; format: biochemical
in vitro = conditions: human, CC50 (cytotoxic concentration), fresh human PBMCs
cytochrome P450 enzymes = test: Inhibition of cytochrome P450 enzymes; format: in vitro ADME
Pharmacokinetics in rats = format: in vivo; conditions: male, Sprague-Dawley, rat, plasma, po, 1000 mg/kg
Summary of the method: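 Male Sprague-Dawley rats, n = 3 per route. Prodrug given as IV bolus (50 mg/kg, 12.5 mg/mL in 5% DMSO/50% PEG300 in saline) or PO (1000 mg/kg, […] in 2% CMC suspension). Blood sampled over 24 h into sodium fluoride plus citric acid, kept on wet ice <10 min, then centrifuged at 4 °C. Plasma stored at −80 °C; prodrug and active metabolite quantified by UPLC-MS/MS (prodrug LLOQ 0.10 ng/mL).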

HIV-1IIIB [4] = test: Drug-resistant virus selection by serial dose escalation; format: cell-based; conditions: fourteen passages, CEM-SS cells
HIVIIIB = test: Cell-to-cell virus transmission assay in CEM-SS cells; format: cell-based, HIV-1
[5] = test system: drug resistant clinical HIV isolates; test: Antiviral activity against drug-resistant HIV-1 in PBMCs; format: cell-based; conditions: Human immunodeficiency virus 1, PBMC
HIV strain 92US727 = test: Cell-to-cell virus transmission assay in fresh human PBMCs; format: cell-based, HIV-1
Summary of the method: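 HIV-infected fresh human PBMCs treated 3 days with six concentrations of test compound. Passaged every 3 days for three passages at fixed compound concentration; 80% of culture volume replaced with fresh compound-containing medium and uninfected cells. Cell-free supernatants collected on sub-culture days for RT activity and extracellular p24 antigen. TCID50 per passage by endpoint dilution.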

HIV-1 protease = HIV-1 protease (Human immunodeficiency virus type 1 group M subtype B, UniProt P04585); test: HIV-1 protease inhibition assay; format: biochemical
[6] = test system: HIV attachment to HeLa-CD4-LTR-β-gal cells; test: Attachment inhibition assay; format: cell-based, HIV-1; conditions: Human immunodeficiency virus 1, read-out: Attachment inhibition EC50 ± SD
hERG = hERG (Homo sapiens, UniProt Q12809); test: Standard hERG test for cardiotoxicity
hERG, sequence (Q12809 whole entry): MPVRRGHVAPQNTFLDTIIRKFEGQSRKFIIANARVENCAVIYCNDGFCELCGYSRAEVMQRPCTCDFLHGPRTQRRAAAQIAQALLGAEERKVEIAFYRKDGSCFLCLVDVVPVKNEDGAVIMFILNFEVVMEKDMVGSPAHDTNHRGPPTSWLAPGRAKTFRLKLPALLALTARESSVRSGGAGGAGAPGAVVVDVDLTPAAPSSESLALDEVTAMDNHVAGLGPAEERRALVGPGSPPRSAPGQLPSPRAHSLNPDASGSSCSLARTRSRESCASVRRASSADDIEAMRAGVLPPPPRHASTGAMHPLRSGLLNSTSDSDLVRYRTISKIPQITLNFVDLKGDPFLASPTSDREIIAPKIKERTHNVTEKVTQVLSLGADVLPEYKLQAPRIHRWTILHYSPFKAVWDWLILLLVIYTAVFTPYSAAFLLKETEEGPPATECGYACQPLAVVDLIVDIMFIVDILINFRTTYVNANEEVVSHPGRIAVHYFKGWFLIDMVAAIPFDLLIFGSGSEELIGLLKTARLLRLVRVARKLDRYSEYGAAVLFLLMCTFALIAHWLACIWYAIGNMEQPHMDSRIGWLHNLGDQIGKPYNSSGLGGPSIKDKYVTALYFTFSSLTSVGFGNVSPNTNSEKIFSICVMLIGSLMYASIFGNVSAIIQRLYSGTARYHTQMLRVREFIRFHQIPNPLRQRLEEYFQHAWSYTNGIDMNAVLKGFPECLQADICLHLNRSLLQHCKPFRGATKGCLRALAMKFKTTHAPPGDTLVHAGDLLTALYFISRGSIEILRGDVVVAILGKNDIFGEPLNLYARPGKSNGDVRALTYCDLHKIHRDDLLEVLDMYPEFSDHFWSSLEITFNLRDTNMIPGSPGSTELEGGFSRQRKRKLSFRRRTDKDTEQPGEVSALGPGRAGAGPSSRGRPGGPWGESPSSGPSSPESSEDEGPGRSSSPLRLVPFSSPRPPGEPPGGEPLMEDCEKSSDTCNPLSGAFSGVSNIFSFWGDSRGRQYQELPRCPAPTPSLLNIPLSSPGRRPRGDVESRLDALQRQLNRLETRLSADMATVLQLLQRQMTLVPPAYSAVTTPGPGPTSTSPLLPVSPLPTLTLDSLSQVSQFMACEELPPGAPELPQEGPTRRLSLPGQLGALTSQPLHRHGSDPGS

[7] = test system: drug-resistant HIV-1 strains; test: Antiviral activity against drug-resistant HIV-1 strains in MT-4; format: cell-based; conditions: MT-4
[8] = test system: HL2/3 cells expressing HIV-1 gp120 and gp41 fusing with HeLa-CD4-LTR-β-gal cells; test: Fusion inhibition assay; format: cell-based; conditions: Human immunodeficiency virus 1, HL2/3, read-out: Fusion inhibition EC50 ± SD
Summary of the method: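 HeLa-CD4-LTR-β-Gal cells incubated with test compound for 1 h at 37°C/5% CO2, then co-cultured 48 h with HL2/3 cells. Cells lysed and β-galactosidase expression measured by chemiluminescent Gal-Screen.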

NC(=O)CCNC(=O)c1ccccc1S [MDH-1-38, N-(3-amino-3-oxopropyl)-2-mercaptobenzamide]
fold decrease in potency (HIV-1IIIB [1]; in the presence of 50% human AB serum): ~4.5 fold
fold decrease in potency (HIV-1IIIB [1]; in the presence of HSA (10 mg/mL)): 4.5 fold
non-toxic up to high test concentration (MT-4 cells): > 100 µM
mean synergy volume ([2]; in combination with amprenavir): 101 ± 61 μM^2%
mean synergy volume ([2]; in combination with dolutegravir): 95.7 ± 44.3 μM^2%
mean synergy volume ([2]; in combination with enfuviritide): 80.8 ± 32.9 μM^2%
mean synergy volume ([2]; in combination with lopinavir): 108 ± 64.5 μM^2%
mean synergy volume ([2]; in combination with nelfinavir): 498 ± 288 μM^2%
mean synergy volume ([2]; in combination with ritonavir): 282 ± 111 μM^2%
change in antiviral activity with serum protein additives [3]: no significant change in antiviral activity
EC50 (wild type HIV-1 RT): > 100 µM
EC50 (HIV-1 integrase): > 100 µM
CC50 (in vitro): > 231 µM
inhibition of cytochrome P450 enzymes (cytochrome P450 enzymes): neither NS1040 nor MDH-1-38 had significant inhibitory activity
bioavailability (Pharmacokinetics in rats): 64%
selection of resistant virus (HIV-1IIIB [4]): did not result in resistance
RT (HIVIIIB; Passage 1, 2 μM): 22 cpm
TCID50/mL (HIVIIIB; Passage 1, 2 μM): 0 TCID50/mL
p24 (HIVIIIB; Passage 1, 2 μM): 619 pg/mL
RT (HIVIIIB; Passage 2, 2 μM): 185 cpm
TCID50/mL (HIVIIIB; Passage 2, 2 μM): 2.46 × 10^5 TCID50/mL
p24 (HIVIIIB; Passage 2, 2 μM): 28,255 pg/mL
RT (HIVIIIB; Passage 3, 2 μM): 2820 cpm
TCID50/mL (HIVIIIB; Passage 3, 2 μM): 2.41 × 10^4 TCID50/mL
p24 (HIVIIIB; Passage 3, 2 μM): 394,996 pg/mL
EC50 ([5]; read-out: PBMC/HIV-1 EC50 ± SD, Multi-drug resistant AD. MDR): 10.6 ± 6.95 µM
EC50 ([5]; read-out: PBMC/HIV-1 EC50 ± SD, Multi-drug resistant MDR769): 3.5 ± 1.45 µM
EC50 ([5]; read-out: PBMC/HIV-1 EC50 ± SD, NNRTI-resistant A17R): 11.4 ± 8.47 µM
EC50 ([5]; read-out: PBMC/HIV-1 EC50 ± SD, NNRTI-resistant N119): 2.58 ± 2.52 µM
EC50 ([5]; read-out: PBMC/HIV-1 EC50 ± SD, PI-resistant 144-44): 9.78 ± 8.23 µM
EC50 ([5]; read-out: PBMC/HIV-1 EC50 ± SD, PI-resistant 1002-60): 2.04 ± 1.03 µM
EC50 ([5]; read-out: PBMC/HIV-1 EC50 ± SD, PI-resistant 1022-48): 0.98 ± 0.64 µM
EC50 ([5]; read-out: PBMC/HIV-1 EC50 ± SD, PI-resistant 1026-60): 2.67 ± 0.4 µM
EC50 ([5]; read-out: PBMC/HIV-1 EC50 ± SD, PI-resistant 1064-52): 3.06 ± 0.28 µM
EC50 ([5]; read-out: PBMC/HIV-1 EC50 ± SD, Wild Type 92US727): 3.32 ± 1.95 µM
RT (HIV strain 92US727; Passage 1, 3.25 μM): 216 cpm
TCID50/mL (HIV strain 92US727; Passage 1, 3.25 μM): 3.75 × 10^2 TCID50/mL
p24 (HIV strain 92US727; Passage 1, 3.25 μM): 816 pg/mL
RT (HIV strain 92US727; Passage 2, 3.25 μM): 730 cpm
TCID50/mL (HIV strain 92US727; Passage 2, 3.25 μM): 4.90 × 10^3 TCID50/mL
p24 (HIV strain 92US727; Passage 2, 3.25 μM): 2642 pg/mL
RT (HIV strain 92US727; Passage 3, 3.25 μM): 11,080 cpm
TCID50/mL (HIV strain 92US727; Passage 3, 3.25 μM): 2.17 × 10^4 TCID50/mL
p24 (HIV strain 92US727; Passage 3, 3.25 μM): 55,429 pg/mL
EC50 (HIV-1 protease): > 100 µM
EC50 [6]: 44.4 ± 7.21 µM
hERG test for cardiotoxicity (hERG): negative
EC50 ([7]; Human immunodeficiency virus 1, read-out: Mean EC50 ± SD, AZT- and NNRTI-resistant, RT 4xAZT/L100I): 3.59 ± 1.25 µM
EC50 ([7]; Human immunodeficiency virus 1, read-out: Mean EC50 ± SD, AZT- and NNRTI-resistant, RT 4xAZT/Y181C): 4.87 ± 0.22 µM
EC50 ([7]; Human immunodeficiency virus 1, read-out: Mean EC50 ± SD, AZT-resistant, RT 4xAZT (D67N/K70R/T215Y/K219Q)): 3.31 ± 2.2 µM
EC50 ([7]; Human immunodeficiency virus 1, read-out: Mean EC50 ± SD, Atazanavir-resistant, PR I50L): 0.82 ± 0.37 µM
EC50 ([7]; Human immunodeficiency virus 1, read-out: Mean EC50 ± SD, Didanosine-resistant, RT L74V): 3.93 ± 2.33 µM
EC50 ([7]; Human immunodeficiency virus 1, read-out: Mean EC50 ± SD, Enfuviritide-resistant, Env V38A/N126K): 7.09 ± 0.03 µM
EC50 ([7]; Human immunodeficiency virus 1, read-out: Mean EC50 ± SD, Indinavir-, Ritonavir-resistant, PR I84V): 2.54 ± 0.93 µM
EC50 ([7]; Human immunodeficiency virus 1, read-out: Mean EC50 ± SD, Indinavir-, Ritonavir-resistant, PR V82A): 10.3 ± 5.34 µM
EC50 ([7]; Human immunodeficiency virus 1, read-out: Mean EC50 ± SD, Indinavir-, Ritonavir-resistant, PR V82F/I84V): 4.1 ± 0.47 µM
EC50 ([7]; Human immunodeficiency virus 1, read-out: Mean EC50 ± SD, Lamivudine-resistant, RT M184V): 2.7 ± 1.52 µM
EC50 ([7]; Human immunodeficiency virus 1, read-out: Mean EC50 ± SD, NNRTI-resistant, RT K103N/Y181C): 8.03 ± 1.45 µM
EC50 ([7]; Human immunodeficiency virus 1, read-out: Mean EC50 ± SD, NNRTI-resistant, RT K103N): 3.97 ± 1.31 µM
EC50 ([7]; Human immunodeficiency virus 1, read-out: Mean EC50 ± SD, NNRTI-resistant, RT L100I): 1.22 ± 0.01 µM
EC50 ([7]; Human immunodeficiency virus 1, read-out: Mean EC50 ± SD, NNRTI-resistant, RT V106A): 2.74 ± 2.17 µM
EC50 ([7]; Human immunodeficiency virus 1, read-out: Mean EC50 ± SD, NNRTI-resistant, RT V108I): 3.84 ± 1.6 µM
EC50 ([7]; Human immunodeficiency virus 1, read-out: Mean EC50 ± SD, NNRTI-resistant, RT V179D): 3.57 ± 1.81 µM
EC50 ([7]; Human immunodeficiency virus 1, read-out: Mean EC50 ± SD, NNRTI-resistant, RT Y181C): 3.99 ± 1.59 µM
EC50 ([7]; Human immunodeficiency virus 1, read-out: Mean EC50 ± SD, NNRTI-resistant, RT Y188C): 3.37 ± 2.15 µM
EC50 ([7]; Human immunodeficiency virus 1, read-out: Mean EC50 ± SD, Raltegravir-resistant, IN Q148H/G140S): 3.39 ± 2.15 µM
EC50 ([7]; Human immunodeficiency virus 1, read-out: Mean EC50 ± SD, Saquinavir-resistant, PR G48V/L90M): 1 ± 0.34 µM
EC50 ([7]; Human immunodeficiency virus 1, read-out: Mean EC50 ± SD, Tenofovir-resistant, RT K65R): 4.29 ± 0.64 µM
EC50 [8]: 83.3 ± 26.4 µM
